Data on two compounds can be found in ChEMBL document CHEMBL4196009, “Novel vitexin-inspired scaffold against leukemia” (Eur J Med Chem, 2018).

Assay [1] deals with SUP-B15. As to the kind of experiment: Induction of apoptosis in human SUP-B15 cells assessed as viable cells at 10 uM after 24 hrs by Annexin V-FITC/propidium iodide staining-based flow cytometry (reference value: 82.8%). The assay is classed as functional. The settings on record: SUP-B15, 24 h, read-out: Activity.
The test system of assay [2] is SUP-B15. As to the kind of experiment: Induction of apoptosis in human SUP-B15 cells assessed as necrotic cells at 10 uM after 24 hrs by Annexin V-FITC/propidium iodide staining-based flow cytometry (reference value: 9.2%). The assay is classed as functional. (In general: In flow cytometry, cells or beads pass a laser one at a time.)
The test system of assay [3] is KOPN-8. As to the kind of experiment: Cell cycle arrest in human KOPN8 cells assessed as accumulation at S phase at 10 uM after 24 hrs by propidium iodide staining-based flow cytometry (reference value: 66.56%). The assay is classed as functional. The method, boiled down: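 KOPN-8 cells treated 24 h alongside a DMSO vehicle and a staurosporine (2.0 µM) positive control. Apoptosis was scored by FITC Annexin V / propidium iodide flow cytometry with quadrant gating (early, late apoptotic). DNA content was measured by PI staining to give the percentage of cells in G0/G1, S and G2/M. Groups were compared by t-test; error bars are SD.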

Assay [4] deals with KOPN-8. As to the kind of experiment: Induction of apoptosis in human KOPN8 cells assessed as downregulation of Mcl-1 level after 3 to 24 hrs by Western blot analysis. In kind it is functional, cell-based. The gist of the method: (§1)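 KOPN-8 cells were treated at 10–100 µM final, with or without N-acetylcysteine co-addition, for 3 h and 24 h. Lysates were analysed by Western blot for PARP cleavage, Mcl-1, phospho-Ser2 RNAPII CTD, c-Myc, total Rb and pRb. Levels are relative to the vehicle control.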
(Immunoblotting shows a protein as a band on a membrane.)

For assay [5], the species on record is Homo sapiens. The assay can be described thus: Inhibition of RNA polymerase 2 C-terminal domain phosphorylation at Ser2 residue in human KOPN8 cells after 24 hrs by Western blot analysis. In kind it is cell-based. The method, boiled down:
(§2)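 KOPN-8 cells were exposed to compound for 3 h and 24 h, with or without N-acetylcysteine added to a parallel set as antioxidant. Lysates were analysed by Western blot for cleaved PARP, Mcl-1, Ser-2-phosphorylated RNAPII CTD, cMyc, total Rb and pRb. Signals were compared against controls for dose-dependent change.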

Assay [6] concerns KOPN-8. The assay can be described thus: Induction of apoptosis in human KOPN8 cells assessed as effect on Mcl-1 level at 100 uM pre-treated with NAC for 1 hr and measured after 24 hrs by Western blot analysis relative to control. The assay is classed as functional. The gist of the method: as §2
For assay [7], the species on record is Homo sapiens. As to the kind of experiment: Inhibition of RNA polymerase 2 C-terminal domain phosphorylation at Ser2 residue in human KOPN8 cells at 10 uM after 3 hrs by Western blot analysis relative to control. The assay is classed as cell-based. The gist of the method: as §2
For assay [8], the species on record is Homo sapiens. As to the kind of experiment: Inhibition of RNA polymerase 2 C-terminal domain phosphorylation at Ser2 residue in human KOPN8 cells at 30 uM after 3 hrs by Western blot analysis relative to control. The assay is classed as cell-based. The gist of the method:
as §2

Assay [9] is filed under the species Homo sapiens. The assay can be described thus: Inhibition of RNA polymerase 2 C-terminal domain phosphorylation at Ser2 residue in human KOPN8 cells at 10 uM pre-treated with NAC for 1 hr and measured after 3 hrs by Western blot analysis relative to control. The assay is classed as cell-based. The gist of the method: as §2
The species named for assay [10] is Homo sapiens. The assay can be described thus: Inhibition of RNA polymerase 2 C-terminal domain phosphorylation at Ser2 residue in human KOPN8 cells at 100 uM pre-treated with NAC for 1 hr and measured after 24 hrs by Western blot analysis relative to control. The assay is classed as cell-based. The gist of the method: as §2
Assay [11] concerns KOPN-8. As to the kind of experiment: Effect on c-Myc expression in human KOPN8 cells at 30 uM pre-treated with NAC for 1 hr and measured after 24 hrs by Western blot analysis relative to control. The assay is classed as functional.
Assay [12] has as its system KOPN-8. The assay can be described thus: Effect on c-Myc expression in human KOPN8 cells at 100 uM after 3 hrs by Western blot analysis relative to control. In kind it is functional. The gist of the method: as §1
The target in assay [13] is T1, Retinoblastoma-associated protein (Homo sapiens) (UniProt P06400).
T1 sequence (whole entry): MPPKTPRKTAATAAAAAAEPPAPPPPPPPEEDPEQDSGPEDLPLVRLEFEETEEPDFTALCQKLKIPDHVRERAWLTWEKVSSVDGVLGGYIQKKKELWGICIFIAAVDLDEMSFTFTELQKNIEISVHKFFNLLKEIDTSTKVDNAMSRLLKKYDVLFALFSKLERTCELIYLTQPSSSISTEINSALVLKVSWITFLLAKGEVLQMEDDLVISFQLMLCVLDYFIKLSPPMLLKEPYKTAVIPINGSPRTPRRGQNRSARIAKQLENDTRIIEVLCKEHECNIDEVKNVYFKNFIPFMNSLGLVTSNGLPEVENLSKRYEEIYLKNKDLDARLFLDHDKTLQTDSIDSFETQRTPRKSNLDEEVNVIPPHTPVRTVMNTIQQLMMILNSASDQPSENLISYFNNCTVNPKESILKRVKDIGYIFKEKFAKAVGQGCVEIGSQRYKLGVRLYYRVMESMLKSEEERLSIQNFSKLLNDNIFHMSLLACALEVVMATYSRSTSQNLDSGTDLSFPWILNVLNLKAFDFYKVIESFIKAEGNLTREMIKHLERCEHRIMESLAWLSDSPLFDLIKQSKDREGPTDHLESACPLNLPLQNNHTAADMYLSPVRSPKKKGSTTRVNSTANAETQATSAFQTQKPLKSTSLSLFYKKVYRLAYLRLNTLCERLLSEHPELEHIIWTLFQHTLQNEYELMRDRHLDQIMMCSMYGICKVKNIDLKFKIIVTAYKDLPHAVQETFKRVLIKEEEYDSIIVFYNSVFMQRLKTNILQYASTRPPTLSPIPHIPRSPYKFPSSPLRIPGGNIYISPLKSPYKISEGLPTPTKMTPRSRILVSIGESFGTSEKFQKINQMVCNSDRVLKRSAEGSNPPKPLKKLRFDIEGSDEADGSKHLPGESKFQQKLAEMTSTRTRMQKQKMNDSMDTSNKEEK
The assay can be described thus: Inhibition of Rb phosphorylation in human KOPN8 cells assessed as ratio of phosphorylated Rb to total Rb levels at 30 uM pre-treated with NAC for 1 hr and measured after 3 hrs by Western blot analysis relative to control. The assay is classed as cell-based. The gist of the method: (§3)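 KOPN-8 pre-B ALL cells were treated for 3 h and 24 h, with or without N-acetyl cysteine added to a parallel set of cells as an antioxidant/ROS quencher. Lysates were analysed by Western blot for phosphorylated Rb and total Rb. The same blots also probed PARP cleavage, Mcl-1, Ser-2-phosphorylated RNAPII CTD and cMyc.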

In assay [14] the target is T1, Retinoblastoma-associated protein (Homo sapiens). The assay can be described thus: Inhibition of Rb phosphorylation in human KOPN8 cells assessed as ratio of phosphorylated Rb to total Rb levels at 100 uM pre-treated with NAC for 1 hr and measured after 24 hrs by Western blot analysis relative to control. In kind it is cell-based. The method, boiled down: as §3

The subject of assay [15] is KOPN-8. As to the kind of experiment: Induction of apoptosis in human KOPN8 cells assessed as effect on Mcl-1 level at 0.5 uM after 3 hrs by Western blot analysis relative to control. In kind it is functional.
For assay [16], the species on record is Homo sapiens. The assay can be described thus: Inhibition of RNA polymerase 2 C-terminal domain phosphorylation at Ser2 residue in human KOPN8 cells at 0.5 uM after 3 hrs by Western blot analysis relative to control. In kind it is cell-based. The method, boiled down: as §2
For assay [17], the species on record is Homo sapiens. The assay can be described thus: Inhibition of RNA polymerase 2 C-terminal domain phosphorylation at Ser2 residue in human KOPN8 cells at 0.5 uM after 24 hrs by Western blot analysis. In kind it is cell-based. The method, boiled down: as §2

As for `COc1ccc(-c2c(I)c(=O)c3c(OC)cc(OC)cc3n2S(=O)(=O)c2ccc(OC)cc2)cc1`, the viability at 10 µM in assay [1] came to 70.5%. The Activity was 15.7% in assay [2], 25.66% in [3] and “Dose-dependent effect” in assay [4]. Moreover, the inhibition entry in assay [5] was “Dose-dependent effect”. Also, the “fold change (FC)” value in [6] is 0.2; in [7] it was 0.7; in assay [8], 1; in assay [9] it was 1; in assay [10] it was 0.1; in [11] it was 1. For the same compound, the figures for the “fold change (FC)” value in assay [12], in assay [13] and in assay [14] were 0.2, 1 and 1.2, respectively.

In the case of `CN(C)C(=O)c1cc2cnc(Nc3ccc(N4CCNCC4)cn3)nc2n1C1CCCC1` [RIBOCICLIB], the “fold change (FC)” value came to 0.9 in [15], 0.8 in [16] and 2.3 in assay [17].
